Measured values as given in ChEMBL document CHEMBL4619791, “3-Difluoroalkyl Quaternary Oxindoles Inhibit Macrophage Pyroptosis by Blocking Inflammasome Recruitment of Caspase-1” (ACS Med Chem Lett, 2020).
Active and inactive are the calls of the source. No cut-off for these calls is given here.

Tests used:
[1] = target: T1, Caspase-1 (Mus musculus) (UniProt P29452); assay: Inhibition of caspase-1 activity in LPS-primed immortalized mouse […] cells assessed as reduction in nigericin-induced caspase-1 cleavage at 5 uM by Western blot analysis; type: cell-based; conditions: J774.A1
T1 sequence (whole entry): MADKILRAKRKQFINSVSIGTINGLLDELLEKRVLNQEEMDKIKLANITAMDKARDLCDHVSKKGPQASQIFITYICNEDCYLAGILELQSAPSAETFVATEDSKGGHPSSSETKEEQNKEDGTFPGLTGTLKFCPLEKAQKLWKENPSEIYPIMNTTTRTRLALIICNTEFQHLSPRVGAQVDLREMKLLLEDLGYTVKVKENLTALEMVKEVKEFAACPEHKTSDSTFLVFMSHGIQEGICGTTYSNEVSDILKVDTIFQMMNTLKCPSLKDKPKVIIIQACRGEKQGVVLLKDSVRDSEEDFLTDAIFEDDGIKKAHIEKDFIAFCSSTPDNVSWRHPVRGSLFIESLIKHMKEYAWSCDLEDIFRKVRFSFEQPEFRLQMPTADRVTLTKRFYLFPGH
Method in brief: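 Western blot of full-length and cleaved caspase-1 and caspase-8 in J774A.1 cells after nigericin, with tubulin as loading control. Bands quantified as bar graphs.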

[2] = organism: Danio rerio; assay: Antiinflammatory immunity against LPS-induced sepsis in […]:eGFP zebrafish larva assessed as decrease in macrophage infiltration in intestine at 5 uM measured at 7 dpf by confocal microscopic analysis; type: functional, organism-based
Method in brief: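 Zebrafish sepsis model using Tg(mpeg1:eGFP) larvae with GFP-labelled macrophages, treated at 5 μM. Intestine imaged by confocal microscopy at 7 days post fertilization, and macrophages counted in the imaged region.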

[3] = target: T2, Gastrin/cholecystokinin type B receptor (Mus musculus) (UniProt P56481); assay: Antagonist activity at CCKB receptor in immortalized mouse […] cells assessed as inhibition of nigericin-induced pyroptosis at 5 uM; type: cell-based; conditions: J774.A1
T2 sequence (whole entry): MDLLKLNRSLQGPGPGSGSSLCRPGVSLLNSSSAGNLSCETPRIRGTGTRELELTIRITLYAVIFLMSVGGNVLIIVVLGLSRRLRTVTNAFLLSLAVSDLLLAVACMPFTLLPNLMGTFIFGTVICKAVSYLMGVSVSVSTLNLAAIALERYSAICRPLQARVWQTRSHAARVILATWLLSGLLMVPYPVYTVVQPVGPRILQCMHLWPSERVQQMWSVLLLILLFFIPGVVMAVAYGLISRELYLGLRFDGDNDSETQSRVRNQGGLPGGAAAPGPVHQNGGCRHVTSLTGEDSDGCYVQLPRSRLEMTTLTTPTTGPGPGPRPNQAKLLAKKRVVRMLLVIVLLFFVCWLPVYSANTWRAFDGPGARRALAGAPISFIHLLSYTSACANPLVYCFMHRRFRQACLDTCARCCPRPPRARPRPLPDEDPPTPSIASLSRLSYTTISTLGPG
Method in brief: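 CCKB antagonists netazepide and proglumide were given to immortalized macrophages, with pyroptosis induced by nigericin.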

[4] = test system: Mus musculus; assay: Antiinflammatory activity against LPS-induced sepsis C57BL/6J mouse model assessed as increase in median survival time at 20 mg/kg, iv administered as single dose for 30 min prior to LPS challenge
[5] = test system: Mus musculus; assay: Antiinflammatory activity against LPS-induced sepsis C57BL/6J mouse model assessed as reduction in serum IL-1beta level at 20 mg/kg, iv administered as single dose for 1 hr prior to LPS challenge and measured after 24 hrs of compound treatment by ELISA; type: functional, organism-based
[6] = test system: BMDM; assay: Inhibition of pyroptosis in LPS-primed C57BL/6 mouse primary BMDM assessed as reduction in nigericin-induced cell death by LDH assay; type: functional, cell-based
Method in brief: (§1)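 Primary murine macrophages primed with LPS and stimulated with nigericin across a dose range. IL-1β release, LDH release and Alamar blue measured. Means ± SE, ≥3 experimental replicates.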

[7] = test system: BMDM; assay: Inhibition of pyroptosis cell death in LPS-primed C57BL/6 mouse primary BMDM assessed as reduction in nigericin-induced IL-1beta secretion; type: functional, cell-based; method in brief: as §1
[8] = test system: J774.A1; assay: Inhibition of pyroptosis in LPS-primed immortalized mouse […] cells assessed as reduction in flagellin-induced […] secretion by ELISA; type: functional, cell-based
Method in brief: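 J774A.1 cells stimulated with flagellin or poly(dA:dT). IL-1β release measured by ELISA. Mean ± SEM, n ≥ 3 independent experiments.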

[9] = target: T3, Caspase-1 (Homo sapiens) (UniProt P29466); assay: Inhibition of pronase-mediated caspase-1 degradation in HEK293 cell lysate at 5 uM measured after 30 mins by DARTS based Western blot analysis; type: cell-free
T3 sequence (whole entry): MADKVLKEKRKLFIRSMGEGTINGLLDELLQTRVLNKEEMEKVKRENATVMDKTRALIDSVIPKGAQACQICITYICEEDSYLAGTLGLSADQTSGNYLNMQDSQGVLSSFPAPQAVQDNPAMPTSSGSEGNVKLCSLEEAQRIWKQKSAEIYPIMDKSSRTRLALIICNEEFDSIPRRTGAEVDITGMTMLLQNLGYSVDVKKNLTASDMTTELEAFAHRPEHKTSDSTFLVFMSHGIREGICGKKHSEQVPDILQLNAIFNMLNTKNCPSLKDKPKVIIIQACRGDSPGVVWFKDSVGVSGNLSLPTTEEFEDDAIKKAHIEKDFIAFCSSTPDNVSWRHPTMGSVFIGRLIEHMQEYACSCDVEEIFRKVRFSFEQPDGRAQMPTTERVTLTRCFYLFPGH
Method in brief: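 DARTS assay: cell lysates pretreated with compound, then digested with different Pronase concentrations. Caspase-1 stability read by immunoblot against a histone H3 control.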

[10] = test system: Mus musculus; assay: Antiinflammatory activity against LPS-induced sepsis C57BL/6J mouse model assessed as reduction in alveolar epithelial architecture damage at 20 mg/kg, iv administered as single dose for 1 hr prior to LPS challenge and measured after 48 hrs by hematoxylin-eosin staining based inverted microscopy analysis; type: functional, organism-based
[11] = target: T1, Caspase-1 (Mus musculus); assay: Inhibition of caspase-1 activity in LPS-primed immortalized mouse […] cells assessed as reduction in nigericin-induced Ac-YVAD-pNA cleavage using Ac-YVAD-pNA as substrate at 5 uM by FAM-FLICA reagent based confocal microscopy; type: cell-based; conditions: J774.A1
Method in brief: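 Nigericin-treated macrophages. Active caspase-1 was detected two ways: in J774A.1 cells stained with the FAM-FLICA probe plus Hoechst, imaged by confocal microscopy and FLICA intensity quantified in ≥20 cells per group; and with the Ac-YVAD-pNA substrate. Mean ± SEM, n ≥ 3.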

[12] = test system: THP-1; assay: Inhibition of pyroptosis in LPS-primed human THP1 assessed as reduction in nigericin-induced cell death at 0.1 to 20 uM by LDH assay; type: functional, cell-based
Method in brief: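 THP-1 cells induced to pyroptosis. Cell death read by LDH release and pore formation by PI uptake. Means ± SE, ≥3 experimental replicates.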

[13] = target: NACHT, LRR and PYD domains-containing protein 3 (Mus musculus) (UniProt Q8R4B8); assay: Activation of NLRP3 inflammasome in LPS-primed mouse […] cells assessed as suppression of ATP-induced pyroptosis at 5 uM; type: cell-based; conditions: J774.A1
Chain of NACHT, LRR and PYD domains-containing protein 3 (Mus musculus) (Q8R4B8 whole entry, the tested form may be a part): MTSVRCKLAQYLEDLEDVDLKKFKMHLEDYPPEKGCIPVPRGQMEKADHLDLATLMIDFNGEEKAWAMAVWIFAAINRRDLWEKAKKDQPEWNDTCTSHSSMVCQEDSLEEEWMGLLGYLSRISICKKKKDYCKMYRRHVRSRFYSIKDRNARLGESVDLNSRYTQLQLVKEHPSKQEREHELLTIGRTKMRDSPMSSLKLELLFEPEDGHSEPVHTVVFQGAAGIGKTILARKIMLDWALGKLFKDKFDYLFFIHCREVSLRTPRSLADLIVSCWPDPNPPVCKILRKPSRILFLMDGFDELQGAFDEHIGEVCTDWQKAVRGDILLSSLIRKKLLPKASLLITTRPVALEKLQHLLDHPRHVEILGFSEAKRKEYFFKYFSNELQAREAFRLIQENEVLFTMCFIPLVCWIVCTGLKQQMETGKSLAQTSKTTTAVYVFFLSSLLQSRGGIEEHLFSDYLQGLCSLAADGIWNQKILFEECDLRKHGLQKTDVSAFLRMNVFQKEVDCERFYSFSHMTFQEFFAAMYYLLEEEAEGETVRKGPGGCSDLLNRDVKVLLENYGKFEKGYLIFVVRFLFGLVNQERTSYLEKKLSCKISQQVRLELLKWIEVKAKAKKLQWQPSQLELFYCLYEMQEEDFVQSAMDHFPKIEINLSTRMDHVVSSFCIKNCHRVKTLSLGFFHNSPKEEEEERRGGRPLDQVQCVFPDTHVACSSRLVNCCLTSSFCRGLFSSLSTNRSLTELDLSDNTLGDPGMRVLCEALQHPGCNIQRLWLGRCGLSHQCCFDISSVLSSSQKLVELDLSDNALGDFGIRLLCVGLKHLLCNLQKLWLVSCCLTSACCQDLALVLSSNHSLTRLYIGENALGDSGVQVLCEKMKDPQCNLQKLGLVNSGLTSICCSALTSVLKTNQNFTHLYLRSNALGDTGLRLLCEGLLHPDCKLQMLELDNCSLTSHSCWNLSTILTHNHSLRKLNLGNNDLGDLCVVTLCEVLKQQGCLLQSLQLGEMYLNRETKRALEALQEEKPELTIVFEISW
Method in brief: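 ATP used as a separate NLRP3 inflammasome activator in macrophages to induce pyroptosis.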

[14] = target: T3, Caspase-1 (Homo sapiens); assay: Inhibition of ASC-mediated caspase-1 cleavage in human THP1 cells transfected with GFP-tagged ASC at 5 uM FACS analysis; type: cell-based; conditions: THP-1
[15] = test system: J774.A1; assay: Inhibition of pyroptosis in LPS-primed immortalized mouse […] cells followed by subsequent nigericin stimulation by imaging analysis; type: functional, cell-based

CCOC(CN1C(=O)C(NC(=O)Nc2ccc(C)cc2)(C(F)(F)C(=O)Nc2ccc(C)cc2)c2ccccc21)OCC (stereo not given)
inhibition [1]: Active | Activity [2]: Active | Activity [3]: inactive | MST [4]: 8 h | Activity [5]: Active | inhibition [6]: Dose-dependent effect | inhibition [7]: Dose-dependent effect | inhibition [8]: Active | inhibition [9]: Active | Activity [10]: Active | inhibition [11]: Active | inhibition [12]: Active | Activity [13]: Active | inhibition [14]: Active | EC50 [15]: 5.5 µM
